Screening data: PubChem, several laboratories
Rows were chosen to be rich in hits. Some 1.9% of all compounds tested hit in one or more screens of this group.
IMP-1 inh: IMP-1 metallo-beta-lactamase inhibitors, primary screen, biochemical, epi-absorbance readout, Pseudomonas aeruginosa enzyme. metallo-beta-lactamase IMP-1 (Pseudomonas aeruginosa). purified IMP-1, nitrocefin hydrolysis, epi-absorbance fluorescence. inhibition, % at 5.6 µM. hit rate 0.45% among 290,000;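 active = inhibition above the mean plus 3 SD of all compounds in the same screening run, cut at about 4.5% in these data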;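 note: 0% = IMP-1 with DMSO and 100% = DMSO wells lacking enzyme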
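Assay system: purified IMP-1; Quantity: IMP-1 0.2 nM before substrate addition; Medium: HEPES buffer pH 7.1 with ZnSO4 and Brij 35; Incubation: 15 min enzyme–compound preincubation, then 25 min nitrocefin reaction, 25 °C; Signal: fluorescence quenching readout, ex 480/em 530 nm; Controls: DMSO with and without IMP-1; Repeats: singlicate testing.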
T cell HTS: modulators of CD8 T cell-vesicle binding, primary screen, mouse 2C CD8+ T cells, flow cytometry; 2C CD8+ T cell-vesicle binding; hits give low values; response (vesicle binding), % at 7 µM; hit rate 0.068% among 330,000; AID 2052, 2009;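 active = response, share of CD8 T cells binding vesicles, and their 90th percentile fluorescence all below set limits, cut at about 80% in these data, passing the limit was not always enough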;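 note: values below 100% mean blocked vesicle binding to the CD8+ T cells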
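Benchmarks: naked versus QL9-loaded vesicles / Assay system: purified 2C TCR transgenic mouse naive CD8+ T cells / Technique: high-throughput flow cytometry with anti-B7-1 and anti-CD8 staining / Timing: Cell–vesicle co-incubation 1.5 h at 37 °C, staining 20 min on ice / Read-out: percent CD8+ FL2 mean versus row control / Probe or stimulus: QL9-loaded Drosophila micro-vesicles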
Fh CTSL1 inh: Fasciola hepatica cathepsin L1 inhibitors, primary screen, counter-screen for PFM18AAP inhibitor project, biochemical, QFRET, fluorogenic peptide substrate | inhibition, % at 5.96 µM | hit rate 0.49% among 300,000 | AID 1906, 2009 | recombinant F. hepatica cathepsin L1, Z-Leu-Arg-MCA fluorescence;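 active = inhibition above the mean of all tested compounds plus 3 SD, set per screening campaign, cut at about 17% in these data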;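 note: 0% = plate median of test compound wells and 100% = 1 µM Z-Phe-Ala-diazomethylketone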
p-CIP stab down: p/CIP-EGFP fusion destabilizers, primary screen, fluorescence, F442A cells | 16 h | decrease of EGFP signal, % at 10 µM | hit rate 0.01% among 290,000 | AID 1984, 2009;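 active = EGFP signal decrease of at least 30% at 10 µM or well 3 SD below plate mean, unless failing retest; inactive = the rest, including hits failing retest or dose response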
UBC9 SUMO inh: inhibitors of in vitro SUMOylation cascade, primary screen, biochemical, HTRF, uHTS; SUMO-conjugating enzyme UBC9 (Homo sapiens), P63279; HTRF SUMOylation assay, SAE1/SAE2 + UBC9; inhibition, % at 35 µM; hit rate 0.36% among 290,000; AID 2006, 2009; in the data active = inhibition above about 50%, passing the limit was not always enough
Target sequence (P63279 whole entry, looked up): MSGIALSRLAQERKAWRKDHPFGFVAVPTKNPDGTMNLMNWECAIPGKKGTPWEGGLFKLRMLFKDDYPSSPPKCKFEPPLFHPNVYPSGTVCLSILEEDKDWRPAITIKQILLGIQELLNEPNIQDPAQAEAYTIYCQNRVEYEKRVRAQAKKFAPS
VIM-2 inhibitor: VIM-2 metallo-beta-lactamase inhibitors, primary screen, biochemical, epi-absorbance readout, Pseudomonas aeruginosa enzyme. purified VIM-2, nitrocefin hydrolysis, epi-absorbance fluorescence. hit rate 0.89% among 290,000. inhibition, % at 5.6 µM. AID 1527, 2009;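 active = inhibition above the mean of all tested compounds plus 3 SD, cutoff set per screening run, cut at about 7.5% in these data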;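 note: red hydrolysis product quenches plate fluorescence so inhibitors raise well fluorescence; 0% = enzyme with DMSO and 100% = DMSO without enzyme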
Starred values were filed as active, the others as inactive.

Screening COc1cc(C(=O)NC(=S)Nc2ccc([N+](=O)[O-])cc2)cc(OC)c1OC returned IMP-1 inh 4.6*, T cell HTS 202, Fh CTSL1 inh 5, p-CIP stab down -11, UBC9 SUMO inh 13 and VIM-2 inhibitor -1.
Screening CCNc1ccc(Br)cc(C(=O)/C=C/c2ccc(Cl)cc2)c1=O returned IMP-1 inh 4.5*, T cell HTS 199, Fh CTSL1 inh 2, p-CIP stab down 0, UBC9 SUMO inh 19 and VIM-2 inhibitor 1.
Screening NC(=O)C1CCN(C(=O)c2ccc3nc(-c4ccccc4)c(-c4ccccc4)nc3c2)CC1 returned IMP-1 inh -4, T cell HTS 386, Fh CTSL1 inh 0, p-CIP stab down 0, UBC9 SUMO inh 8 and VIM-2 inhibitor -1.
`O=C(NCCCO)Nc1ccc2nc(-c3ccco3)c(-c3ccco3)nc2c1` gave IMP-1 inh -2, T cell HTS 380, Fh CTSL1 inh 4, p-CIP stab down -3, UBC9 SUMO inh 93* and VIM-2 inhibitor -2.
Screening O=C(Cn1cnc2c(cnn2-c2ccc(Cl)cc2)c1=O)NC1CCCCC1 returned IMP-1 inh 5.4*, T cell HTS 231, Fh CTSL1 inh -3, p-CIP stab down -1, UBC9 SUMO inh 11 and VIM-2 inhibitor -2.
`O=C(CCS(=O)(=O)c1ccc(Br)cc1)NCc1ccco1` gave IMP-1 inh 20*, T cell HTS 204, Fh CTSL1 inh 0, p-CIP stab down 6, UBC9 SUMO inh 8 and VIM-2 inhibitor -2.
COc1ccc(S(=O)(=O)N2CCCCC2)cc1NC(=O)CCc1nc2ccccc2c(=O)[nH]1 was read as T cell HTS 232 and Fh CTSL1 inh 28*.
`O=C(O)/C=C/C(=O)Nc1ccc(Oc2ccccc2)cc1` gave IMP-1 inh -2, T cell HTS 313, Fh CTSL1 inh 5, p-CIP stab down -2, UBC9 SUMO inh 21 and VIM-2 inhibitor -1.
`FC(F)(F)c1nnc(-c2ccccc2)nc1N1CCOCC1` gave IMP-1 inh -3, T cell HTS 174, Fh CTSL1 inh 1, p-CIP stab down -4, UBC9 SUMO inh -6 and VIM-2 inhibitor -1.
`CCCN(Cc1nnc(-c2cccs2)o1)C(=O)CN1C(=O)NC2(CCC(C)CC2)C1=O` (stereo not given) gave T cell HTS 320.
For CC(=O)c1ccc(NC(=O)c2cccc(N3C(=O)c4ccccc4C3=O)c2)cc1 the results were IMP-1 inh 7.7*, T cell HTS 207, Fh CTSL1 inh -4, p-CIP stab down 4, UBC9 SUMO inh 29 and VIM-2 inhibitor 0.
`COc1ccccc1-c1n[nH]c(=S)n1-c1ccccc1` gave IMP-1 inh -3, T cell HTS 394, Fh CTSL1 inh 2, p-CIP stab down -6, UBC9 SUMO inh 28 and VIM-2 inhibitor 8.9*.
Screening COc1ccc(S(=O)(=O)Nc2cccnc2)c(C)c1C returned IMP-1 inh 4.6*, T cell HTS 229, Fh CTSL1 inh 4, p-CIP stab down -15, UBC9 SUMO inh 3 and VIM-2 inhibitor -1.
Screening CCOc1ccc(N(C)S(=O)(=O)c2ccc(-c3ccc(=O)[nH]n3)s2)cc1 returned IMP-1 inh -5, T cell HTS 359, Fh CTSL1 inh 40*, p-CIP stab down -13, UBC9 SUMO inh 25 and VIM-2 inhibitor -3.
Oc1c(C=Nc2ccccc2)sc2ccccc12 was read as IMP-1 inh -2, T cell HTS 68, Fh CTSL1 inh 0, p-CIP stab down -8, UBC9 SUMO inh 5 and VIM-2 inhibitor 1.
O=C(O)c1ccc(N/N=C/c2ccc(OC(=O)c3cccc(Cl)c3)cc2)cc1 was read as IMP-1 inh -2, T cell HTS 220, Fh CTSL1 inh 18*, p-CIP stab down -5, UBC9 SUMO inh 31 and VIM-2 inhibitor -1.
For O=C(CSc1cccc2cccnc12)OCC(=O)c1ccc(Br)cc1 the results were IMP-1 inh 5.3*, T cell HTS 178, Fh CTSL1 inh 0, p-CIP stab down 12, UBC9 SUMO inh -33 and VIM-2 inhibitor 0.
`NC(=S)N=Nc1ccc(NN=C(N)N)cc1` gave IMP-1 inh -4, T cell HTS 375, Fh CTSL1 inh 46*, p-CIP stab down 3, UBC9 SUMO inh -13 and VIM-2 inhibitor -1.
Screening Nc1c(C(=O)O)ccc2c1C(=O)c1ccccc1C2=O returned IMP-1 inh -4, T cell HTS 116, Fh CTSL1 inh 3, p-CIP stab down -10, UBC9 SUMO inh -14 and VIM-2 inhibitor 2.
Screening O=C(N/N=C/c1cn(Cc2cccc(F)c2)c2ccccc12)c1cc(O)cc(O)c1 returned IMP-1 inh -1, T cell HTS 324, p-CIP stab down 6, UBC9 SUMO inh 66* and VIM-2 inhibitor -1.
Screening Cc1cccc(NC(=O)[C@@H]2CCCN2S(=O)(=O)c2ccc(Cl)cc2)c1 returned T cell HTS 260.
COc1cccc(CCC(=O)O)c1OC was read as IMP-1 inh -1, T cell HTS 283, Fh CTSL1 inh 19* and VIM-2 inhibitor 0.
`O=C(OC(c1ccccc1)c1nccc2ccccc12)c1cc([N+](=O)[O-])cc([N+](=O)[O-])c1` (stereo not given) gave IMP-1 inh -2, T cell HTS 427, Fh CTSL1 inh 0, p-CIP stab down -6, UBC9 SUMO inh -8 and VIM-2 inhibitor -1.
Screening O=[N+]([O-])c1cc(Br)c(O)c(C=Nc2ccc(N3CCOCC3)cc2)c1 returned IMP-1 inh 2, T cell HTS 179, Fh CTSL1 inh -4, p-CIP stab down -22, UBC9 SUMO inh 16 and VIM-2 inhibitor -2.
`O=C(CN(C(=O)c1csnn1)c1ccccc1F)NC1CCCCC1` gave IMP-1 inh 1, T cell HTS 541, Fh CTSL1 inh -2, p-CIP stab down 0, UBC9 SUMO inh 3 and VIM-2 inhibitor -4.
Screening CCOC(=O)C1CCCN(C(=O)c2ccc3c(c2)N(Cc2ccccc2)C(=O)c2ccccc2S3=O)C1 (stereo not given) returned IMP-1 inh -2, T cell HTS 246, Fh CTSL1 inh -1, p-CIP stab down -5, UBC9 SUMO inh -10 and VIM-2 inhibitor -4.
